For 3 molecules, inhibition and fold change (FC) results are on record in ChEMBL document CHEMBL5653631, “A Potent and Selective ULK1 Inhibitor Suppresses Autophagy and Sensitizes Cancer Cells to Nutrient Stress” (iScience, 2018).

For assay [1], the target named is ALK tyrosine kinase receptor (Homo sapiens) (UniProt Q9UM73). Nature of the assay: Inhibition of human recombinant ALK at 40 nM in presence of ATP by radiometric assay relative to control. In outline:
(§1)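 Panel of 327 recombinant human kinases in radiometric activity assays, each screened in duplicate at a single inhibitor concentration; percent activity remaining relative to vehicle control, percent inhibition taken as 100 minus activity remaining.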

The target in assay [2] is Vascular endothelial growth factor receptor 3 (Homo sapiens) (UniProt P35916). The assay can be described thus: Inhibition of human recombinant FLT4 at 40 nM in presence of ATP by radiometric assay relative to control.
The target in assay [3] is T1, Serine/threonine-protein kinase 17B (Homo sapiens) (UniProt O94768).
T1 sequence (whole entry): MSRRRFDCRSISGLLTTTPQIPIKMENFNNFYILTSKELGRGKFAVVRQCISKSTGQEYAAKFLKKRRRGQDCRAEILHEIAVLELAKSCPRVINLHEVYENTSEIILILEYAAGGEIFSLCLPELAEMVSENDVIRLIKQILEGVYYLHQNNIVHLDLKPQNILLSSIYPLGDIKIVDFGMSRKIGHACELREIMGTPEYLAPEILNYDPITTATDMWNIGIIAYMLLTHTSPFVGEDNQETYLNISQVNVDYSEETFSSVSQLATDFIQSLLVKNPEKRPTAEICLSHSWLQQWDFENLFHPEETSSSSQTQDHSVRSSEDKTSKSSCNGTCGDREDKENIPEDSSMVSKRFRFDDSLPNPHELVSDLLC
Nature of the assay: Inhibition of human recombinant DRAK2 at 40 nM related to control ULK1.

Assay [4] addresses NT-3 growth factor receptor (Homo sapiens) (UniProt Q16288). Nature of the assay: Inhibition of human recombinant TRKC at 40 nM related to control ULK1.
Assay [5] addresses T2, Testis-specific serine/threonine-protein kinase 1 (Homo sapiens) (UniProt Q9BXA7).
T2 sequence (whole entry): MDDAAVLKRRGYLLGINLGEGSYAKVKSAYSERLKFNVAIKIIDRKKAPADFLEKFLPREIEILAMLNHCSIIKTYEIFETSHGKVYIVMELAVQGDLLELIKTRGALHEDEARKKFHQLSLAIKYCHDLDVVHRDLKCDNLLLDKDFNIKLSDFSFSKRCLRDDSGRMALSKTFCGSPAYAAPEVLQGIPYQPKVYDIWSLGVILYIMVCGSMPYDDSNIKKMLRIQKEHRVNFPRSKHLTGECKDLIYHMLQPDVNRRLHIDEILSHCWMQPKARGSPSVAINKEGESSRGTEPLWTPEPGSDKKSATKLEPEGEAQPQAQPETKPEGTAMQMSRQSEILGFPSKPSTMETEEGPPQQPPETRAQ
The assay can be described thus: Inhibition of human recombinant TSSK1 at 40 nM related to control ULK1.

For assay [6], the target named is Calcium/calmodulin-dependent protein kinase type 1G (Homo sapiens) (UniProt Q96NX5). Nature of the assay: Inhibition of human recombinant CaMK1g at 500 nM in presence of ATP by radiometric assay relative to control.
For assay [7], the target named is Serine/threonine-protein kinase PAK 6 (Homo sapiens) (UniProt Q9NQU5). The assay can be described thus: Inhibition of human recombinant PAK6 at 500 nM in presence of ATP by radiometric assay relative to control.
Assay [8] has as its target T2, Testis-specific serine/threonine-protein kinase 1 (Homo sapiens). The assay can be described thus: Inhibition of human recombinant TSSK1 at 500 nM in presence of ATP by radiometric assay relative to control.
For assay [9], the target named is T3, Ephrin type-A receptor 3 (Homo sapiens) (UniProt P29320).
T3 sequence (whole entry): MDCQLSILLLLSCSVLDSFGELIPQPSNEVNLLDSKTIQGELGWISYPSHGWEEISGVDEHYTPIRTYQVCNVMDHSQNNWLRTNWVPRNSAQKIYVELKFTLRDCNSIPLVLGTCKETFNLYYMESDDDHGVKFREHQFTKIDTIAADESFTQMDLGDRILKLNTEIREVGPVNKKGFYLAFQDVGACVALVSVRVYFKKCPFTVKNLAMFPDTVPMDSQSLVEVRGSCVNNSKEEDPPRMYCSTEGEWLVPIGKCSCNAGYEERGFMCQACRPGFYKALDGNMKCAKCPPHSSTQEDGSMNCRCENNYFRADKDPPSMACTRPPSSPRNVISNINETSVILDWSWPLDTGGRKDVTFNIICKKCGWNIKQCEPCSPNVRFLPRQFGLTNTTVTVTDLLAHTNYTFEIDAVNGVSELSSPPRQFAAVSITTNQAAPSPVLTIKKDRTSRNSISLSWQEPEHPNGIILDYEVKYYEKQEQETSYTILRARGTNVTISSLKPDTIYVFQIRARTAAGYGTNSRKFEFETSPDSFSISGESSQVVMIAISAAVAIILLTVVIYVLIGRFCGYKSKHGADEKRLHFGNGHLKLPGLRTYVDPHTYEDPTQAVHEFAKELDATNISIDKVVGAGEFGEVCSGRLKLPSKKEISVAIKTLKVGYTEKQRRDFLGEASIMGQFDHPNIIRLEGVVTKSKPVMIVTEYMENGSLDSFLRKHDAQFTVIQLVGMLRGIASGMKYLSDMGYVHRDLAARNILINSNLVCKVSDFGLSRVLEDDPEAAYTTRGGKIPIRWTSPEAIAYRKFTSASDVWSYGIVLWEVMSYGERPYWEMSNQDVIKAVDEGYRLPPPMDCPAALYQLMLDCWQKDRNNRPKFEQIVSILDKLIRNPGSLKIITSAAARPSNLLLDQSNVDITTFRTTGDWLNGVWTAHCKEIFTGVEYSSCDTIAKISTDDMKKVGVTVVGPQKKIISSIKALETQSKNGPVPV
Nature of the assay: Inhibition of human recombinant EphA3 at 500 nM related to control ULK1.

For assay [10], the target named is Leukocyte tyrosine kinase receptor (Homo sapiens) (UniProt P29376). Nature of the assay: Inhibition of human recombinant LTK at 500 nM related to control ULK1.
For assay [11], the target named is SRSF protein kinase 1 (Homo sapiens) (UniProt Q96SB4). Nature of the assay: Inhibition of human recombinant SRPK1 at 500 nM related to control ULK1.
Assay [12] addresses Tyrosine-protein kinase ABL2 (Homo sapiens) (UniProt P42684). The assay can be described thus: Inhibition of human recombinant ABL2 at 15 nM in presence of ATP by radiometric assay relative to control. In a few lines:
as §1

The target in assay [13] is Dual specificity mitogen-activated protein kinase kinase 1 (Homo sapiens) (UniProt Q02750). The assay can be described thus: Inhibition of human recombinant MAP2K1 at 15 nM in presence of ATP by radiometric assay relative to control.
The target of assay [14] is Non-receptor tyrosine-protein kinase TYK2 (Homo sapiens) (UniProt P29597). Nature of the assay: Inhibition of human recombinant TYK2 at 15 nM in presence of ATP by radiometric assay relative to control.
The target in assay [15] is Glycogen synthase kinase-3 alpha (Homo sapiens) (UniProt P49840). Nature of the assay: Inhibition of human recombinant GSK3A at 15 nM related to control ULK1.
For assay [16], the target named is Mitogen-activated protein kinase kinase kinase 20 (Homo sapiens) (UniProt Q9NYL2). The assay can be described thus: Inhibition of human recombinant ZAK at 15 nM related to control ULK1.

SMILES strings stand for the structures.

Sequence of NT-3 growth factor receptor (Homo sapiens) (Q16288 32-839 limits assumed): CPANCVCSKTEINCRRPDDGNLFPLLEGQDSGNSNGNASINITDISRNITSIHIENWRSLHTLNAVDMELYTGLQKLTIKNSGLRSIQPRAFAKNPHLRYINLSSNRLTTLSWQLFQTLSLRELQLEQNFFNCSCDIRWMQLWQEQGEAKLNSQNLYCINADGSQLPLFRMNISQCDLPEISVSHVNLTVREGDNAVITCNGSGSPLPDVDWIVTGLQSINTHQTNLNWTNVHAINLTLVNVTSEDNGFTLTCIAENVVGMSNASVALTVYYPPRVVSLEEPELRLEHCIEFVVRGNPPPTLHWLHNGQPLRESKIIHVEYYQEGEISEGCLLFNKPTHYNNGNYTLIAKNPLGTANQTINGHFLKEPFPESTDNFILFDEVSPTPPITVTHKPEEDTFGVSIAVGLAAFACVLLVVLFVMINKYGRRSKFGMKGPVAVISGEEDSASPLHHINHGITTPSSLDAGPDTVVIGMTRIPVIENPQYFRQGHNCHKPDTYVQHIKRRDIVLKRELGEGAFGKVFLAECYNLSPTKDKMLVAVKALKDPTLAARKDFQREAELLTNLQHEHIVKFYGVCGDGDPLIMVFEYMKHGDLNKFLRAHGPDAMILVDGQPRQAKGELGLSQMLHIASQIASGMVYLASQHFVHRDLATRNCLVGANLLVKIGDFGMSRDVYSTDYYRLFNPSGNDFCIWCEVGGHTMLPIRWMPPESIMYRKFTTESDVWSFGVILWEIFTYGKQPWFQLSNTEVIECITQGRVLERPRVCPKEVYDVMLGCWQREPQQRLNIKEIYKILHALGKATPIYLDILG
Sequence of Serine/threonine-protein kinase PAK 6 (Homo sapiens) (Q9NQU5 whole entry, looked up): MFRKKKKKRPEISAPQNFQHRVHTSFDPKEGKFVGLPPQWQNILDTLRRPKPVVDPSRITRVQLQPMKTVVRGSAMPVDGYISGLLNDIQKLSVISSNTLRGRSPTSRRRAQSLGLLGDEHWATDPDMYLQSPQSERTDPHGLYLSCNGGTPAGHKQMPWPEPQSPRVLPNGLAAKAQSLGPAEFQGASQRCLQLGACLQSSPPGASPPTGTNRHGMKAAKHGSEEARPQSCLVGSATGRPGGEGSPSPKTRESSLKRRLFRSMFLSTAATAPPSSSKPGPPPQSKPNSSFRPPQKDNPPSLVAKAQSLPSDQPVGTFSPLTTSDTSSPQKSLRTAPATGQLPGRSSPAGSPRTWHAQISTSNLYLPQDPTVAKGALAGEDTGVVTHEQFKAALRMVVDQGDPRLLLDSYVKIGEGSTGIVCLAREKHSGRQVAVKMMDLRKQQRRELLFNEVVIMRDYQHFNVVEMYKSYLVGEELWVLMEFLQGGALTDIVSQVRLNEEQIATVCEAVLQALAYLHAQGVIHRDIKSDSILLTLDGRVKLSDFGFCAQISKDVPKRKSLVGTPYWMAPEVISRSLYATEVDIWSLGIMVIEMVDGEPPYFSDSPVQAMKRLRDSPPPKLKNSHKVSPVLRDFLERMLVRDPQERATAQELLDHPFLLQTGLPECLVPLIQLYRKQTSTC
Sequence of Vascular endothelial growth factor receptor 3 (Homo sapiens) (P35916 whole entry): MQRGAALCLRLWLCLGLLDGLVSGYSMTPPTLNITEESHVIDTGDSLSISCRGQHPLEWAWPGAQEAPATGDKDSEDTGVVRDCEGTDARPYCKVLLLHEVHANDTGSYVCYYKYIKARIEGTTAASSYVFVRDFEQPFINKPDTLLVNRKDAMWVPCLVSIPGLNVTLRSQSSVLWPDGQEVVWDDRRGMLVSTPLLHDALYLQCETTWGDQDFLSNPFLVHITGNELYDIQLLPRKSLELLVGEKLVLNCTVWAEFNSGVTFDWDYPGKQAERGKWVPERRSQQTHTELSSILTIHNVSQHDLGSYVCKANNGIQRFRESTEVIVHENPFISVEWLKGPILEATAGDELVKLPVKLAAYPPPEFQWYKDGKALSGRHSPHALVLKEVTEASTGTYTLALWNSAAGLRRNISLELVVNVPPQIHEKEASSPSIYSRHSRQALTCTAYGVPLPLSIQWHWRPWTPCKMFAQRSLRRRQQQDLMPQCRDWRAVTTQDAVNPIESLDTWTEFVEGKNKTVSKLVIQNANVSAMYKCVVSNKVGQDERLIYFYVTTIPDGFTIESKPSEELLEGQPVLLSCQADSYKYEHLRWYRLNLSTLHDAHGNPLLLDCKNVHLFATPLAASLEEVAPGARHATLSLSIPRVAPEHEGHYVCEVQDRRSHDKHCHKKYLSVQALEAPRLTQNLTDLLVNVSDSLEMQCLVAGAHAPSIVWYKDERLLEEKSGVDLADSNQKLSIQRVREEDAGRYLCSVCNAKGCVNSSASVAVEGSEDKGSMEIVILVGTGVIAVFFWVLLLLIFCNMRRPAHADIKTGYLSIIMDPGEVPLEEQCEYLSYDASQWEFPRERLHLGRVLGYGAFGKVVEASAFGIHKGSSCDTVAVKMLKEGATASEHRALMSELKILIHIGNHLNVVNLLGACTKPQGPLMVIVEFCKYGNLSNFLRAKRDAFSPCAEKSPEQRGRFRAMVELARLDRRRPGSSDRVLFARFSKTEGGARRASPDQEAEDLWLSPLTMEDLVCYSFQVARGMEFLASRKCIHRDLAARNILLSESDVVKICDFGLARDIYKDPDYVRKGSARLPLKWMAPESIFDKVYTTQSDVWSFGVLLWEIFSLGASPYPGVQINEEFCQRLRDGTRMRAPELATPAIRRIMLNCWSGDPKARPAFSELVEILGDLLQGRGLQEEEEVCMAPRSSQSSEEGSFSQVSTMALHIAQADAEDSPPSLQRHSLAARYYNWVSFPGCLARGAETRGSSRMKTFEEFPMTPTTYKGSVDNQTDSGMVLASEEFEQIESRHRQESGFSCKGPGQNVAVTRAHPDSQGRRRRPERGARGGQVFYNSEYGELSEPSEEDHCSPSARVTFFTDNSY
Sequence of Tyrosine-protein kinase ABL2 (Homo sapiens) (P42684 whole entry): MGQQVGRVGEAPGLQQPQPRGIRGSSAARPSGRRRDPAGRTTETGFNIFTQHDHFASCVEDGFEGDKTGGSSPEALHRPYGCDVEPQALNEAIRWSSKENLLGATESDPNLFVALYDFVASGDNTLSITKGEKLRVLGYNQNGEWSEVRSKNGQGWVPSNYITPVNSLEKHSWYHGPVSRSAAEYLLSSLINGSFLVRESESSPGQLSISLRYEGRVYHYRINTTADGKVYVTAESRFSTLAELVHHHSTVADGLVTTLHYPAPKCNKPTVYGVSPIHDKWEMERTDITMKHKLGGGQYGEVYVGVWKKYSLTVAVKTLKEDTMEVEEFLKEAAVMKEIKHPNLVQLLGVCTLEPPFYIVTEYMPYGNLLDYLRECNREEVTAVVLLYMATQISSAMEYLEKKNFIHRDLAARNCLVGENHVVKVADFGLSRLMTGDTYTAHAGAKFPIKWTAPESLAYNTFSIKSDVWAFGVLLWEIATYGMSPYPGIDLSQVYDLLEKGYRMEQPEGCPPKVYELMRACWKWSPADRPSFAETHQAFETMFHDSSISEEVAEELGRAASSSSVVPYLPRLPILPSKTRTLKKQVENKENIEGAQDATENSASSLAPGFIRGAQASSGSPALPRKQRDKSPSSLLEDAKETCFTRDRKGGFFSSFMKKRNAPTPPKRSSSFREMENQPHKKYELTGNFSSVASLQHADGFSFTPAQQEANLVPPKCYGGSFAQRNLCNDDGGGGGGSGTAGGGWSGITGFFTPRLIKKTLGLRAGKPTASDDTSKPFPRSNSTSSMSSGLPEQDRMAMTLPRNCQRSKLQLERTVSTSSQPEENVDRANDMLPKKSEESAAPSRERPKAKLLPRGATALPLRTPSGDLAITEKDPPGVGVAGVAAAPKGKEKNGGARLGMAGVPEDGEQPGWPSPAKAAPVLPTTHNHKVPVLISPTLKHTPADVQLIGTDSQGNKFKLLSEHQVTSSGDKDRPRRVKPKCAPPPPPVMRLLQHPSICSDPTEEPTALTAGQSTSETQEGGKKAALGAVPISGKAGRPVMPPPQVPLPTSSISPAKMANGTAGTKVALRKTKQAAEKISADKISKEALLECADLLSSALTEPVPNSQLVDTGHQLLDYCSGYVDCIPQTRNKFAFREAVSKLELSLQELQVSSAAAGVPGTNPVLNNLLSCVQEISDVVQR
Sequence of Leukocyte tyrosine kinase receptor (Homo sapiens) (P29376 whole entry): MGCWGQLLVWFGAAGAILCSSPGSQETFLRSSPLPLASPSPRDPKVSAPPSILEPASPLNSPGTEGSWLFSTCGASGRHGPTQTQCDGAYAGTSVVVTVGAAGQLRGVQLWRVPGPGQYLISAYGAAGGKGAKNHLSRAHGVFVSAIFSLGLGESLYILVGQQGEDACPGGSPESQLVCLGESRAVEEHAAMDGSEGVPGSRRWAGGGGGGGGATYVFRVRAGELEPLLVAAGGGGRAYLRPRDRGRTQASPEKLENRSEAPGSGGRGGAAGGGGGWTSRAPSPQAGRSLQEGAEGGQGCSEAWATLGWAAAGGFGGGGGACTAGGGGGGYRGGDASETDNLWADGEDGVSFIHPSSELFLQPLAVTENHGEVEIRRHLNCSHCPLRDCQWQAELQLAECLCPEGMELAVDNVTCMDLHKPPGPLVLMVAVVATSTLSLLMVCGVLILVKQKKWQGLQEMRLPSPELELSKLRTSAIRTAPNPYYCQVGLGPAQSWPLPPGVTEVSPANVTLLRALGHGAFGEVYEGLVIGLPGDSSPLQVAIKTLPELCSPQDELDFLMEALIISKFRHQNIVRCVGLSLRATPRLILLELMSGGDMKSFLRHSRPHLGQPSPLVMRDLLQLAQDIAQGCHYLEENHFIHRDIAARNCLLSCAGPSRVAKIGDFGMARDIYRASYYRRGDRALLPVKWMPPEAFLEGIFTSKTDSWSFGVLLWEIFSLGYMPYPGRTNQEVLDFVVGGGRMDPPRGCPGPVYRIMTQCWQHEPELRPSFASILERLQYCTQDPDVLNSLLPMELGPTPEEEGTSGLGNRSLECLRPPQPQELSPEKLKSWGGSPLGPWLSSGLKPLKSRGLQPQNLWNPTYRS

Broadly, the inhibition is the drop in the measured response relative to a control, in per cent. Consider `O=C(N[C@@H](C1CC1)C(F)(F)F)c1cc(-c2cnn3cc(-c4ccc(F)cc4)cnc23)cs1`, for which the results for the inhibition in [1] and in assay [2] were 0% and 19%, respectively. Moreover, the fold change (FC) in assay [3] was found to be 0.53; in [4] it was 0; in assay [5], 0.
With `CNC(=O)c1ccccc1Oc1nc(Nc2cc(OC)c(OC)c(OC)c2)ncc1Br`, the inhibition in assay [6] came out at 6%; in assay [7], 19%; in [8] it was 0%. Further, the fold change (FC) in [9] turned out to be 0.15; in [10], 0.04; in [11] it was 0.14.
As for `CC(C)[C@H](NC(=O)c1cc(-c2cnn3cc(-c4ccc(OCCN5CCCCC5)cc4)cnc23)cs1)C(F)(F)F`, the inhibition came to 42% in assay [12], 7% in [13] and 2% in assay [14]. Also, the fold change (FC) is 0 in assay [15] and 0.3 in assay [16].
